ChEMBL document CHEMBL1145636, “Discovery of a novel and potent series of thieno[3,2-b]pyridine-based inhibitors of c-Met and VEGFR2 tyrosine kinases” (Bioorg Med Chem Lett, 2008)
In brackets after ≈: the same amount, converted by molar mass.

What was measured:
[1] = molecular target: T1, Vascular endothelial growth factor receptor 2 (Homo sapiens, UniProt P35968); assay: Inhibition of GST tagged VEGFR2 expressed in Sf9 cells
Method in brief: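 GST-fused VEGFR2 catalytic domain, baculovirus-expressed in Sf9 cells (MOI 0.1), glutathione-agarose purified; 5 nM enzyme preincubated with inhibitor and Mg-ATP on ice 4 min, then reacted on immobilized poly(Glu4,Tyr) at 30 °C for 10 min in 60 mM Hepes pH 7.5, MgCl2/MnCl2; ATP 0.6 (2× Km); Eu anti-phosphotyrosine TR-fluorescence; seven concentrations in triplicate, four-parameter IC50 fit.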

[2] = molecular target: T2, Hepatocyte growth factor receptor (Homo sapiens, UniProt P08581); assay: Inhibition of GST tagged c-Met expressed in High Five cells
Target sequence in this assay (P08581 whole entry): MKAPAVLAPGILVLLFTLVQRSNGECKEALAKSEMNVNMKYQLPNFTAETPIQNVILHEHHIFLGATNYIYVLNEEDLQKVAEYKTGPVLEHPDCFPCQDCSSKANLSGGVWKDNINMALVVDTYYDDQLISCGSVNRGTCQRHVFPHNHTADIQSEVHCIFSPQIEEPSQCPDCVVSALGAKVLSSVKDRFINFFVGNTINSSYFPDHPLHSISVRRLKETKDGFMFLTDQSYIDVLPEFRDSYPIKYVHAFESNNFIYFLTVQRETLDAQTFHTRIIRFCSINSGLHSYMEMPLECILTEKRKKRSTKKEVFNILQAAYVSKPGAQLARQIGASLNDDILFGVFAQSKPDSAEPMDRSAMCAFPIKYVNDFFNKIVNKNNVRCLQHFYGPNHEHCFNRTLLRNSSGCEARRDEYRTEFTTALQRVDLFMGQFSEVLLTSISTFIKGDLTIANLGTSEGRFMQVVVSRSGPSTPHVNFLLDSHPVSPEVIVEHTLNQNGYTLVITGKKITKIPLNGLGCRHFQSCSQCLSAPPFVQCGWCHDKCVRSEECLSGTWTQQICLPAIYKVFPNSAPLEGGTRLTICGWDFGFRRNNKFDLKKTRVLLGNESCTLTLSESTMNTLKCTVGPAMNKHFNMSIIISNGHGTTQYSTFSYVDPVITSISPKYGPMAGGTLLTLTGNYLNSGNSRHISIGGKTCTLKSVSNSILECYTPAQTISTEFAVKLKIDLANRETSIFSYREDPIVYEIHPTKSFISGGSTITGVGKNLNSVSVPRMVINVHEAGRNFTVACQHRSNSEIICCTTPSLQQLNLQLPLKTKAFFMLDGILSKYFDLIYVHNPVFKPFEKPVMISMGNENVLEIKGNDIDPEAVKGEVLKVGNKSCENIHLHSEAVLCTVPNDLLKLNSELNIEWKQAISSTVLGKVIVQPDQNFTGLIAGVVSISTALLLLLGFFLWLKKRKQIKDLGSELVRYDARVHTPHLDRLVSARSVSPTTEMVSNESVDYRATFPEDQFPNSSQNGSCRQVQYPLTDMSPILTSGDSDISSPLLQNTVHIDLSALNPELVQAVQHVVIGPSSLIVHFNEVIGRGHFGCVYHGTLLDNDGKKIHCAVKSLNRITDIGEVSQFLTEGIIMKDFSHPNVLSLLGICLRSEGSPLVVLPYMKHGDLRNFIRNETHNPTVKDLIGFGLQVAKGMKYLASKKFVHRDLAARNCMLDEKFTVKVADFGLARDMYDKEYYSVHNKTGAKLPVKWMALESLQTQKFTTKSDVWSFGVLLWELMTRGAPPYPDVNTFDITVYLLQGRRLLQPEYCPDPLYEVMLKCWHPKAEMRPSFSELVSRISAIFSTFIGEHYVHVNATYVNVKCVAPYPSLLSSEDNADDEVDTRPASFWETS

Canis familiaris [3] = assay: Oral bioavailability in Beagle dog at 5 mg/kg; assay type: ADME, organism-based, Canis lupus familiaris; conditions: in vivo
[4] = Cmax in Beagle dog at 5 mg/kg, po; assay type: ADME, organism-based, Canis lupus familiaris; design: dose 5 mg/kg, route oral; conditions: in vivo
[5] = molecular target: Serine/threonine-protein kinase Chk1 (Homo sapiens) (UniProt O14757); assay: Inhibition of CHK1 at 100 nM
Method in brief: (§1)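 Radiometric protein kinase assays run through an outsourced kinase selectivity screening service; test agent at 100 nM, percent inhibition of each enzyme reported.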

[6] = Clearance in Sprague-Dawley rat; assay type: ADME, organism-based; conditions: in vivo
[7] = Inhibition of JNK1-alpha-1 at 100 nM; method in brief: as §1
Canis familiaris [8] = assay: AUC in Beagle dog at 5 mg/kg, po; assay type: ADME, organism-based, Canis lupus familiaris, Plasma; design: dose 5 mg/kg, route oral; conditions: in vivo
[9] = Solubility of compound; assay type: physicochemical
[10] = molecular target: Angiopoietin-1 receptor (Homo sapiens) (UniProt Q02763); assay: Inhibition of Tie2 at 100 nM; method in brief: as §1
HOS-TE85 = assay: Antitumor activity in human MNNGHOS cells xenografted mouse assessed as tumor growth inhibition at 20 mg/kg, po once daily after 26 days; assay type: functional; conditions: HOS-TE85, 624 h, read-out: TGI
Method in brief: (§2)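 Human tumor xenografts in mice; test agent given orally at 20 mg/kg once daily; efficacy expressed as percent tumor growth inhibition.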

[11] = AUC in Sprague-Dawley rat at 5 mg/kg, po; assay type: ADME, organism-based; design: dose 5 mg/kg, route oral; conditions: plasma
HCT-116 = assay: Antitumor activity in human HCT116 cells xenografted mouse assessed as tumor growth inhibition at 20 mg/kg, po once daily after 14 days; assay type: functional; conditions: HCT-116, 336 h, read-out: TGI; method in brief: as §2
[12] = molecular target: Tyrosine-protein kinase JAK2 (Homo sapiens) (UniProt O60674); assay: Inhibition of JAK2 at 100 nM; method in brief: as §1
DU-145 = assay: Antitumor activity in human DU145 cells xenografted mouse assessed as tumor growth inhibition at 20 mg/kg, po once daily after 11 days; assay type: functional; conditions: DU-145, 264 h, read-out: TGI; method in brief: as §2
[13] = Tmax in Beagle dog at 5 mg/kg, po; assay type: ADME, organism-based, Canis lupus familiaris; design: dose 5 mg/kg, route oral; conditions: in vivo
Canis familiaris [14] = assay: Clearance in Beagle dog at 0.8 mg/kg, iv or 5 mg/kg, po; assay type: ADME, organism-based, Canis lupus familiaris; conditions: in vivo
[15] = molecular target: Glycogen synthase kinase-3 beta (Homo sapiens) (UniProt P49841); assay: Inhibition of GSK3-beta at 100 nM; method in brief: as §1
[16] = molecular target: Epidermal growth factor receptor (Homo sapiens) (UniProt P00533); assay: Inhibition of EGFR at 100 nM; method in brief: as §1
[17] = molecular target: Mast/stem cell growth factor receptor Kit (Homo sapiens) (UniProt P10721); assay: Inhibition of c-Kit at 100 nM; method in brief: as §1
[18] = Oral bioavailability in Sprague-Dawley rat at 5 mg/kg; assay type: ADME, organism-based; conditions: in vivo
Method in brief: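 An iv reference arm received 2.5 mg/kg (four animals) in DMSO. Plasma was analysed by HPLC-triple-quadrupole MS, and %F was derived from po versus iv exposure.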

[19] = molecular target: Inhibitor of nuclear factor kappa-B kinase subunit beta (Homo sapiens) (UniProt O14920); assay: Inhibition of IKK-beta at 100 nM; method in brief: as §1
Chain of Inhibitor of nuclear factor kappa-B kinase subunit beta (Homo sapiens) (O14920 whole entry): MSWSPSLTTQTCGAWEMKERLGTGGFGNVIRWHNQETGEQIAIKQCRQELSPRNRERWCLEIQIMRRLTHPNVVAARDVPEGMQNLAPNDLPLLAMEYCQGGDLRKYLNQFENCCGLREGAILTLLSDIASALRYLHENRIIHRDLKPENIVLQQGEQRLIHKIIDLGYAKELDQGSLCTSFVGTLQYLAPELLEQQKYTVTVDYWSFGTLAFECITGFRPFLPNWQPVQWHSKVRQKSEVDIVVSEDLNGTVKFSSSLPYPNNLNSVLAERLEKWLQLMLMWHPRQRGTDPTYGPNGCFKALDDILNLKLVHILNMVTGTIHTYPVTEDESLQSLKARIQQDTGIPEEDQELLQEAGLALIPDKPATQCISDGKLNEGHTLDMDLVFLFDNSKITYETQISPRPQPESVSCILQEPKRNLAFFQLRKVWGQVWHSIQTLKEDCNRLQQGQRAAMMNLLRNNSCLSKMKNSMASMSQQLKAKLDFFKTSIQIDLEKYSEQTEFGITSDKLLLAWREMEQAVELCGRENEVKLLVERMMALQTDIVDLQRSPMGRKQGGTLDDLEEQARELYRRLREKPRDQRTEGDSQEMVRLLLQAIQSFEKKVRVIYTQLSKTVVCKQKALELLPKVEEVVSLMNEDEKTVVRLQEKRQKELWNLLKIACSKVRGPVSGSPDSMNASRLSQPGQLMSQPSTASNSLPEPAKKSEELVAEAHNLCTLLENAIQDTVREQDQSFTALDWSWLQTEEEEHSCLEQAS

[20] = molecular target: Tyrosine-protein kinase ABL1 (Homo sapiens) (UniProt P00519); assay: Inhibition of Abl at 100 nM; method in brief: as §1
Cytochrome P450 3A4 = Cytochrome P450 3A4 (Homo sapiens, UniProt P08684); assay: Inhibition of CYP3A4 at 10 uM; assay type: ADME
[21] = Half life in Beagle dog at 0.8 mg/kg, iv; assay type: ADME, organism-based, Canis lupus familiaris; design: dose 0.8 mg/kg, route intravenous; conditions: in vivo
COLO 205 = assay: Antitumor activity in human Colo205 cells xenografted mouse assessed as tumor growth inhibition at 20 mg/kg, po once daily after 16 days; assay type: functional; conditions: COLO 205, 384 h, read-out: TGI; method in brief: as §2
[22] = molecular target: Vascular endothelial growth factor receptor 3 (Homo sapiens) (UniProt P35916); assay: Inhibition of VEGFR3 at 100 nM; method in brief: as §1
[23] = molecular target: Receptor-type tyrosine-protein kinase FLT3 (Homo sapiens) (UniProt P36888); assay: Inhibition of Flt3 at 100 nM; method in brief: as §1
[24] = Volume of distribution at steady state in Beagle dog at 0.8 mg/kg, iv or 5 mg/kg, po; assay type: ADME, organism-based, Canis lupus familiaris; conditions: in vivo, read-out: Vdss
[25] = molecular target: T2, Hepatocyte growth factor receptor; assay: Inhibition of TPR-Met fusion protein assessed as Y1230-34-35 phosphorylation
Target sequence in this assay (P08581 25-1390 limits assumed): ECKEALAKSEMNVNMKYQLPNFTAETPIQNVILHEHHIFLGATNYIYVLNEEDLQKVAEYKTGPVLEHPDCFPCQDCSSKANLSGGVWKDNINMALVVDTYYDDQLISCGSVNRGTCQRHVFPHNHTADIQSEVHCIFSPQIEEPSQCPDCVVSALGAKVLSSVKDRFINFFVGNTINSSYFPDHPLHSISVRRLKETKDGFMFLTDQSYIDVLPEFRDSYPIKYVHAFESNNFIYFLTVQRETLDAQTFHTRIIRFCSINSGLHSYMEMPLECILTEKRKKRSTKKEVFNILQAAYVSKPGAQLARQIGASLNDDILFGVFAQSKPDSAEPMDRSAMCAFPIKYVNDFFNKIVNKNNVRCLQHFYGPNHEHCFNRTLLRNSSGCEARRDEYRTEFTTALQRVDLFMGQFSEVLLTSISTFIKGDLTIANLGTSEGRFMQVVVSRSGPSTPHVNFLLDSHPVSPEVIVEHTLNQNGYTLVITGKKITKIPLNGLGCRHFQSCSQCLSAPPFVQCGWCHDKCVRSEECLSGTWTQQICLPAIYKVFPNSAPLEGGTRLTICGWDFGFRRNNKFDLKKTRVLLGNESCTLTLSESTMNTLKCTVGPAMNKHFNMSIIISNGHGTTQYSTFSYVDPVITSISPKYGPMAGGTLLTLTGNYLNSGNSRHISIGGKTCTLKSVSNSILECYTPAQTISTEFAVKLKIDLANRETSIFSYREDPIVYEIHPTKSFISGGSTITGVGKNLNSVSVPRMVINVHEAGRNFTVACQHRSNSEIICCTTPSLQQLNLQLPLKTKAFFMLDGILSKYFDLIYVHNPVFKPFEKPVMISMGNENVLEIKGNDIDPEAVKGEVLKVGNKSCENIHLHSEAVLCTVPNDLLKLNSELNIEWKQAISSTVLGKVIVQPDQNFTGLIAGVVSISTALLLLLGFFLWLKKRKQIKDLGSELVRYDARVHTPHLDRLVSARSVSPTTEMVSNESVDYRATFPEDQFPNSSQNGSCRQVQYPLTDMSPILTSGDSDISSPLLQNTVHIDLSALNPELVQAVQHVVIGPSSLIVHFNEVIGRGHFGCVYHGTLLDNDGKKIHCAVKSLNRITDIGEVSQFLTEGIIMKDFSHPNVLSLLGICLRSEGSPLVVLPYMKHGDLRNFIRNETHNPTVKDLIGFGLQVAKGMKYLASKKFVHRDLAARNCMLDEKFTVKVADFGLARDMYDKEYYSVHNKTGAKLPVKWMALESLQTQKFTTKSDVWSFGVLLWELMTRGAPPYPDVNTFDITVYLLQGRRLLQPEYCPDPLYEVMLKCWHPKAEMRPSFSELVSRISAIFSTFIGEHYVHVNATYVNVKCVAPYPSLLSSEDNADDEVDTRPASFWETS

[26] = Tmax in Sprague-Dawley rat at 5 mg/kg, po; assay type: ADME, organism-based; design: dose 5 mg/kg, route oral; conditions: in vivo
[27] = Half life in Sprague-Dawley rat at 2.5 mg/kg, iv; assay type: ADME, organism-based; design: dose 2.5 mg/kg, route intravenous; conditions: in vivo
Method in brief: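 Female Sprague–Dawley rats were given a single iv dose of 2.5 mg/kg (four animals) in DMSO. The test material had >95% chromatographic purity. Plasma was analysed by HPLC with triple-quadrupole MS, and PK parameters were calculated from the concentration–time data.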

[28] = molecular target: High affinity nerve growth factor receptor (Homo sapiens) (UniProt P04629); assay: Inhibition of TrkA at 100 nM; method in brief: as §1
[29] = molecular target: T1, Vascular endothelial growth factor receptor 2; assay: Inhibition of human VEGFR2-dependent ERK phosphorylation in HUVEC; assay type: cell-based
MKN-45 = assay: Antitumor activity in human MKN45 cells xenografted mouse assessed as tumor growth inhibition at 20 mg/kg, po once daily after 13 days; assay type: functional; conditions: MKN-45, 312 h, read-out: TGI; method in brief: as §2
[30] = molecular target: Vascular endothelial growth factor receptor 1 (Homo sapiens) (UniProt P17948); assay: Inhibition of VEGFR1 at 100 nM; method in brief: as §1
[31] = Volume of distribution at steady state in Sprague-Dawley rat; assay type: ADME, organism-based; conditions: in vivo, read-out: Vdss
[32] = molecular target: Insulin-like growth factor 1 receptor (Homo sapiens) (UniProt P08069); assay: Inhibition of IGF1R at 100 nM; method in brief: as §1
[33] = molecular target: Macrophage-stimulating protein receptor (Homo sapiens) (UniProt Q04912); assay: Inhibition of Ron at 100 nM; method in brief: as §1
[34] = Cmax in Sprague-Dawley rat at 5 mg/kg, po; assay type: ADME, organism-based; design: dose 5 mg/kg, route oral; conditions: in vivo

T1 sequence (P35968 whole entry, the tested form may be a part): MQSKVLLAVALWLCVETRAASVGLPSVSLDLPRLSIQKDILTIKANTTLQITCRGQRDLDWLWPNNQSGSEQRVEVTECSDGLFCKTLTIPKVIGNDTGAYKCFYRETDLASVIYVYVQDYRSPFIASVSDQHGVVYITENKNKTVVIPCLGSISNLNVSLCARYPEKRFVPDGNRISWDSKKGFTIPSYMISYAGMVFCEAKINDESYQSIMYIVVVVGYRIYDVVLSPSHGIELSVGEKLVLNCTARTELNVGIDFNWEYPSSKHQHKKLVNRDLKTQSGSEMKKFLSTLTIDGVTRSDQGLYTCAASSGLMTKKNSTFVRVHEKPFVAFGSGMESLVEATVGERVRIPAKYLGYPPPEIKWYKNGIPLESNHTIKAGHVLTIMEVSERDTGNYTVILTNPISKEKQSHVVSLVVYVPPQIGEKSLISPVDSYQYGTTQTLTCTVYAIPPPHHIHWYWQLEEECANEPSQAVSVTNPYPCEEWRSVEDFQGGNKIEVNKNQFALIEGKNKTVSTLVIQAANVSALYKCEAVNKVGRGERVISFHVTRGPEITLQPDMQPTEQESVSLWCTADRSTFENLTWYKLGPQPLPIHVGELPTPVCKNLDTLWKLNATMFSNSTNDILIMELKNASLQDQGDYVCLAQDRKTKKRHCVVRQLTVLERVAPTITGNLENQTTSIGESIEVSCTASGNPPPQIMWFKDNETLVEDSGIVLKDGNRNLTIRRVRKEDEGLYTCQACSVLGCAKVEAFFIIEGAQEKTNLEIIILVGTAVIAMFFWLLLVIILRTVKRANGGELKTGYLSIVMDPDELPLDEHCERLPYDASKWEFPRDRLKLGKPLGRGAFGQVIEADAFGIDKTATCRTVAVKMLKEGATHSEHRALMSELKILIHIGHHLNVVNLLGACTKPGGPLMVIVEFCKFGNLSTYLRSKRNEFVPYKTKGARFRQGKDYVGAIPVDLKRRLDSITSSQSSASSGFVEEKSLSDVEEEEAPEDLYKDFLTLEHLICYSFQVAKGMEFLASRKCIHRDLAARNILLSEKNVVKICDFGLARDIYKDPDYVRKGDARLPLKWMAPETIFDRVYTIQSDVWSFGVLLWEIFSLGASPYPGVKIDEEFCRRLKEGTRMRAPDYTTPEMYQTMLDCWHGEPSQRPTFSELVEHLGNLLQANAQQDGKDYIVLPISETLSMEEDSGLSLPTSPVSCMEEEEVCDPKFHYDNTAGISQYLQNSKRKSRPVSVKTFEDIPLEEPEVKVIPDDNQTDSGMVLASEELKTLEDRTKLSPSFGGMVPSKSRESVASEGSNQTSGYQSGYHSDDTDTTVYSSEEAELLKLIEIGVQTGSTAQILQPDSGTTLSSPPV

Compound: O=C(Cc1ccccc1)NC(=S)Nc1ccc(Oc2ccnc3ccsc23)c(F)c1
- IC50 [1]: 1130 nM

Compound: CN(C)C(=O)c1cc2nccc(Oc3ccc(NC(=S)NC(=O)Cc4ccccc4)cc3F)c2s1
- IC50 [1]: 19 nM

Compound: O=C(Cc1ccccc1)NC(=S)Nc1ccc(Oc2ccnc3cc(-c4nncs4)sc23)c(F)c1
- IC50 [2]: 60 nM
- IC50 [1]: 145 nM

Compound: Cn1cnc(-c2cc3nccc(Oc4ccc(NC(=S)NC(=O)Cc5ccccc5)cc4F)c3s2)c1
- F (Canis familiaris [3]): 42%
- Cmax [4]: 210 nM
- inhibition [5]: < 5%
- clearance [6]: 5.5 mL/min/kg
- inhibition [7]: < 5%
- AUC (Canis familiaris [8]): 0.74 µM·h
- solubility [9]: 30 µg/mL (≈ 58 µM)
- inhibition [10]: 81%
- inhibition in vivo at 20 mg/kg (HOS-TE85): 61%
- AUC [11]: 0.74 µM·h
- inhibition in vivo at 20 mg/kg (HCT-116): 41%
- inhibition [12]: < 5%
- inhibition in vivo at 20 mg/kg (DU-145): 57%
- Tmax [13]: 1.1 h
- CL (Canis familiaris [14]): 18.3 mL/min/kg
- inhibition [15]: < 5%
- inhibition [16]: < 5%
- inhibition [17]: 92%
- bioavailability [18]: 12%
- inhibition [19]: < 5%
- inhibition [20]: 91%
- Inhibition (Cytochrome P450 3A4): Not Active
- half-life [21]: 5.8 h
- IC50 [1]: 10 nM
- inhibition in vivo at 20 mg/kg (COLO 205): 41%
- inhibition [22]: 100%
- inhibition [23]: 96%
- Vd [24]: 1.5 L/kg
- IC50 [25]: 12 nM
- Tmax [26]: 3.5 h
- half-life [27]: 1.2 h
- inhibition [28]: 99%
- IC50 [29]: 30 nM
- inhibition in vivo at 20 mg/kg (MKN-45): 94%
- inhibition [30]: 91%
- Vd [31]: 0.25 L/kg
- inhibition [32]: < 5%
- inhibition [33]: 80%
- Cmax [34]: 140 nM

Compound: O=C(Cc1ccccc1)NC(=S)Nc1ccc(Oc2ccnc3cc(C(=O)N4CCCC4)sc23)c(F)c1
- IC50 [2]: 54 nM
- IC50 [1]: 9 nM

Compound: O=C(Cc1ccccc1)NC(=S)Nc1ccc(Oc2ccnc3cc(-c4nccs4)sc23)c(F)c1
- IC50 [2]: 65 nM
- IC50 [1]: 17 nM
- IC50 [25]: 28 nM

Compound: Cn1cc(-c2cc3nccc(Oc4ccc(NC(=S)NC(=O)Cc5ccccc5)cc4F)c3s2)cn1
- IC50 [2]: 24 nM
- IC50 [1]: 25 nM

Compound: CNC(=O)c1cc2nccc(Oc3ccc(NC(=S)NC(=O)Cc4ccccc4)cc3F)c2s1
- IC50 [1]: 133 nM

Compound: CCn1cnc(-c2cc3nccc(Oc4ccc(NC(=S)NC(=O)Cc5ccccc5)cc4F)c3s2)c1
- IC50 [2]: 52 nM
- IC50 [1]: 11 nM
- IC50 [25]: 22 nM

Compound: O=C(Cc1ccccc1)NC(=S)Nc1ccc(Oc2ccnc3cc(C(=O)c4ccco4)sc23)c(F)c1
- IC50 [2]: 130 nM
- IC50 [1]: 127 nM

Compound: O=C(Cc1ccccc1)NC(=S)Nc1ccc(Oc2ccnc3cc(-c4ccoc4)sc23)c(F)c1
- IC50 [2]: 74 nM
- IC50 [1]: 593 nM

Compound: Cn1ncnc1-c1cc2nccc(Oc3ccc(NC(=S)NC(=O)Cc4ccccc4)cc3F)c2s1
- IC50 [2]: 69 nM
- IC50 [1]: 28 nM
- IC50 [25]: 20 nM

Compound: NC(=O)c1cc2nccc(Oc3ccc(NC(=S)NC(=O)Cc4ccccc4)cc3F)c2s1
- IC50 [1]: 129 nM

Compound: O=C(Cc1ccccc1)NC(=S)Nc1ccc(Oc2ccnc3cc(C(=O)N4CCOCC4)sc23)c(F)c1
- IC50 [2]: 125 nM
- IC50 [1]: 289 nM

Compound: Cn1ccnc1-c1cc2nccc(Oc3ccc(NC(=S)NC(=O)Cc4ccccc4)cc3F)c2s1
- solubility [9]: 1.7 µg/mL (≈ 3.28 µM)
- IC50 [1]: 10 nM

Compound: O=C(Cc1ccccc1)NC(=S)Nc1ccc(Oc2ccnc3cc(-c4ncccn4)sc23)c(F)c1
- IC50 [1]: 94 nM

Compound: CN1CCN(C(=O)c2cc3nccc(Oc4ccc(NC(=S)NC(=O)Cc5ccccc5)cc4F)c3s2)CC1
- IC50 [2]: 193 nM
- IC50 [1]: 344 nM

Compound: COC(=O)c1cc2nccc(Oc3ccc(NC(=S)NC(=O)Cc4ccccc4)cc3F)c2s1
- IC50 [1]: 90 nM

Compound: CCN(CC)C(=O)c1cc2nccc(Oc3ccc(NC(=S)NC(=O)Cc4ccccc4)cc3F)c2s1
- IC50 [2]: 114 nM
- IC50 [1]: 386 nM

Compound: O=C(Cc1ccccc1)NC(=S)Nc1ccc(Oc2ccnc3cc(-c4cccnc4)sc23)c(F)c1
- IC50 [1]: 113 nM

Compound: CC(O)c1cc2nccc(Oc3ccc(NC(=S)NC(=O)Cc4ccccc4)cc3F)c2s1 (configuration not stated)
- IC50 [1]: 561 nM

Compound: O=C(Cc1ccccc1)NC(=S)Nc1ccc(Oc2ccnc3cc(-c4cccs4)sc23)c(F)c1
- IC50 [1]: 32 nM

Compound: COc1cc2nccc(Oc3ccc(NC(=S)NC(=O)Cc4ccccc4)cc3F)c2cc1OC
- IC50 [1]: 32 nM

Compound: O=C(Cc1ccccc1)NC(=S)Nc1ccc(Oc2ccnc3cc(-c4ccccn4)sc23)c(F)c1
- IC50 [1]: 17 nM

Compound: Cn1cccc1-c1cc2nccc(Oc3ccc(NC(=S)NC(=O)Cc4ccccc4)cc3F)c2s1
- IC50 [2]: 49 nM
- IC50 [1]: 31 nM
- IC50 [25]: 108 nM

Compound: CCn1ccnc1-c1cc2nccc(Oc3ccc(NC(=S)NC(=O)Cc4ccccc4)cc3F)c2s1
- IC50 [2]: 108 nM
- IC50 [1]: 25 nM
- IC50 [25]: 35 nM

Compound: O=C(Cc1ccccc1)NC(=S)Nc1ccc(Oc2ccnc3cc(-c4cncnc4)sc23)c(F)c1
- IC50 [2]: 63 nM
- IC50 [1]: 175 nM
- IC50 [25]: 5000 nM

Compound: CSc1cc2nccc(Oc3ccc(NC(=S)NC(=O)Cc4ccccc4)cc3F)c2s1
- IC50 [1]: 346 nM
